Experimental findings from ChEMBL document CHEMBL4834428 are described below.

For orientation: Km means the substrate concentration at which the rate is half of its maximum.

Substrate in series [1]: N#Cc1ccccc1CN1CC(C(N)=O)Oc2ccccc21
Conditions: Homo sapiens; dose 200.0 nM, time 30.0 min.

Substrate in series [2]: N#Cc1ccccc1CN1CC(C(N)=O)Oc2ccccc21
The settings on record: Homo sapiens; dose 100.0 nM, time 30.0 min.

Substrate in series [3]: N#Cc1ccccc1CN1CC(C(N)=O)Oc2ccccc21
Conditions: Homo sapiens; dose 200.0 nM, time 30.0 min. The source holds these as a separate data set.

Compound in series [4]: N#Cc1ccccc1CN1CC(C(N)=O)Oc2ccccc21
Put plainly: Uncompetitive inhibition of His6-tagged SIRT1 (unknown origin) expressed in Escherichia coli BL21 (DE3) assessed as change in Km at 800 nM measured every 2 mins for 30 mins in presence of NAD+ and ATP by […] based Michaelis-Menten analysis (reference value: 54.3 to 57.6 uM). Conditions: Homo sapiens. The essentials: (§1)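 Continuous assay, triplicates: 100 nM His6-SirT1 catalytic domain, ~270 nM FLucK529ac, inhibitor 100–1600 nM in sirtuin buffer 2 plus luciferase buffer (0.5 mM ATP, 0.5 mM luciferin, pH 7.8).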

Compound in series [5]: N#Cc1ccccc1CN1CC(C(N)=O)Oc2ccccc21
Put plainly: Uncompetitive inhibition of His6-tagged SIRT1 (unknown origin) expressed in Escherichia coli BL21 (DE3) assessed as change in Vmax at 1600 nM measured every 2 mins for 30 mins in presence of NAD+ and ATP by […] based Michaelis-Menten analysis (reference value: 860 to 1326 AU/min). Conditions: Homo sapiens. The procedure, abridged:
as §1

Compound in series [6]: N#Cc1ccccc1CN1CC(C(N)=O)Oc2ccccc21
The series is described as follows: Uncompetitive inhibition of His6-tagged SIRT1 (unknown origin) expressed in Escherichia coli BL21 (DE3) assessed as change in Vmax at 800 nM measured every 2 mins for 30 mins in presence of NAD+ and ATP by […] based Michaelis-Menten analysis (reference value: 860 to 1326 AU/min). Conditions: Homo sapiens. The procedure, abridged:
as §1

Compound in series [7]: N#Cc1ccccc1CN1CC(C(N)=O)Oc2ccccc21
The series is described as follows: Uncompetitive inhibition of His6-tagged SIRT1 (unknown origin) expressed in Escherichia coli BL21 (DE3) assessed as change in Km at 1600 nM measured every 2 mins for 30 mins in presence of NAD+ and ATP by […] based Michaelis-Menten analysis (reference value: 54.3 to 57.6 uM). Conditions: Homo sapiens. The essentials: as §1

Substrate in series [8]: N#Cc1ccccc1CN1CC(C(N)=O)Oc2ccccc21
Conditions: Homo sapiens; dose 100.0 nM, time 30.0 min. The source holds these as a separate data set.

Substrate in series [9]: N#Cc1ccccc1CN1CC(C(N)=O)Oc2ccccc21
Conditions: Homo sapiens; dose 400.0 nM, time 30.0 min.

Substrate in series [10]: N#Cc1ccccc1CN1CC(C(N)=O)Oc2ccccc21
Conditions: Homo sapiens; dose 400.0 nM, time 30.0 min. The source holds these as a separate data set.

B1: NAD-dependent protein deacetylase sirtuin-1 (Homo sapiens), Q96EB6 (protein)
chain: MADEAALALQPGGSPSAAGADREAASSPAGEPLRKRPRRDGPGLERSPGEPGGAAPEREVPAAARGCPGAAAAALWREAEAEAAAAGGEQEAQATAAAGEGDNGPGLQGPSREPPLADNLYDEDDDDEGEEEEEAAAAAIGYRDNLLFGDEIITNGFHSCESDEEDRASHASSSDWTPRPRIGPYTFVQQHLMIGTDPRTILKDLLPETIPPPELDDMTLWQIVINILSEPPKRKKRKDINTIEDAVKLLQECKKIIVLTGAGVSVSCGIPDFRSRDGIYARLAVDFPDLPDPQAMFDIEYFRKDPRPFFKFAKEIYPGQFQPSLCHKFIALSDKEGKLLRNYTQNIDTLEQVAGIQRIIQCHGSFATASCLICKYKVDCEAVRGDIFNQVVPRCPRCPADEPLAIMKPEIVFFGENLPEQFHRAMKYDKDEVDLLIVIGSSLKVRPVALIPSSIPHEVPQILINREPLPHLHFDVELLGDCDVIINELCHRLGGEYAKLCCNPVKLSEITEKPPRTQKELAYLSELPPTPLHVSEDSSSPERTSPPDSSVIVTLLDQAAKSNDDLDVSESKGCMEEKPQEVQTSRNVESIAEQMENPDLKNVGSSTGEKNERTSVAGTVRKCWPNRVAKEQISRRLDGNQYLFLPPNRYIFHGAEVYSDSEDDVLSSSSCGSNSDSGTCQSPSLEEPMEDESEIEEFYNGLEDEPDVPERAGGAGFGTDGDDQEAINEAISVKQEVTDMNYPSNKS
For the protein B1, the Michaelis constant (Km) was 34.6 µM in [1]; 10 µM in series [4]; 4.9 µM in series [7]; 47.7 µM in series [8]; 23.8 µM in series [9]. In addition, the Vmax in series [2] was 864 AU/min; in series [3] it was 673 AU/min; in series [5] it was 208 AU/min; in [6], 304 AU/min; in series [10] it was 522 AU/min.
